Reference: ChEMBL document CHEMBL4261589, “Structure-based design of allosteric calpain-1 inhibitors populating a novel bioactivity space” (Eur J Med Chem, 2018)
Calls of active or inactive are those of the source. No cut-off for these calls is given here.

Legend:
[1] = target: T1, Calpain-1 catalytic subunit (Sus scrofa, UniProt P35750); test: Inhibition of full length porcine Calpain-1 complex using (H2NeK(-FAM)-EVYGMMK(DABCYL)eOH) substrate by FRET assay
T1 sequence (P35750 whole entry): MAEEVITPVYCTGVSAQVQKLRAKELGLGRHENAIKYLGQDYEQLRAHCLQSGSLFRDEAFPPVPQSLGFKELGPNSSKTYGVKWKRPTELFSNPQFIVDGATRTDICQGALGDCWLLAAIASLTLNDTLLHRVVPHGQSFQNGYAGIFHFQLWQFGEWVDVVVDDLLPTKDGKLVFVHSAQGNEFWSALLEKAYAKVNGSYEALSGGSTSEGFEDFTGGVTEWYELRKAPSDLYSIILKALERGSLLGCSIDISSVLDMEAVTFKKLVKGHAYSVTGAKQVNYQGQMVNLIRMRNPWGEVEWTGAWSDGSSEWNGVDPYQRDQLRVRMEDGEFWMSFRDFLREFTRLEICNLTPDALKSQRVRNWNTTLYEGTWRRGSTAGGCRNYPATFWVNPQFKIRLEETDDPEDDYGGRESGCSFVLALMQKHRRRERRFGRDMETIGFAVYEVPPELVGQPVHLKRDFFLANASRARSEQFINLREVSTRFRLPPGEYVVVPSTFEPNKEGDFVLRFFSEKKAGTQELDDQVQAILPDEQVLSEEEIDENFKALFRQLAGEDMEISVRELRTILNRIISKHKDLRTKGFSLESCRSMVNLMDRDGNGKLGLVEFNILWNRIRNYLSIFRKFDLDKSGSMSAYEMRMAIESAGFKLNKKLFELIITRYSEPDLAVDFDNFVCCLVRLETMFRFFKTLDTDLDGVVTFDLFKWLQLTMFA
Summary of the method: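 Purified porcine calpain-1 (25 nM) with 1 µM FAM/DABCYL α-spectrin peptide, cleaved at Tyr-Gly, in 10 mM HEPES, 10 mM DTT, 0.5 mM EDTA, 0.1% BSA, pH 6.8, at 37 °C. Compounds (5 nM–200 µM, from DMSO stock) were added before starting with 5 mM CaCl2. Fluorescence read at ex 490/em 520 nm. DMSO-alone controls were run. IC50 given as mean ± SD of three independent experiments.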

[2] = target: Calpain-1 catalytic subunit (Homo sapiens) (UniProt P07384); test: Inhibition of human Calpain-1 active site domain using (H2NeK(-FAM)-EVYGMMK(DABCYL)eOH) substrate by FRET assay
[3] = target: Calpain small subunit 1 (Homo sapiens) (UniProt P04632); test: Binding affinity to human Calpain-1 PEF(S) domain at 0.5 to 500 uM expressed in Escherichia coli BL21-CodonPlus (DE3) RP cells incubated for 5 mins by TNS displacement assay
Calpain small subunit 1 (Homo sapiens), sequence (P04632 whole entry, looked up): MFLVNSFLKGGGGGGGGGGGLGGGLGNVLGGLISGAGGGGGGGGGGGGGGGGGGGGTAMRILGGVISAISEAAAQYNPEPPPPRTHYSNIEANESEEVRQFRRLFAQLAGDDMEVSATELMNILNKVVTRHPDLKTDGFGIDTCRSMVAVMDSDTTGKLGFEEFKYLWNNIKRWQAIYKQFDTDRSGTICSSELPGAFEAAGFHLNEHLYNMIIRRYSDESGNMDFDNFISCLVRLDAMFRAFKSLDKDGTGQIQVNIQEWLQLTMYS

| Compound | IC50 [1] | IC50 [2] | Activity [3] | IC50 ([1]; read-out: IC50) | IC50 ([2]; read-out: IC50) |
| --- | --- | --- | --- | --- | --- |
| O=C1CCCN1c1cccc(NS(=O)(=O)c2cccc(C(F)(F)F)c2)c1 | Not Active | Not Active | inactive |  |  |
| NC(=O)c1cccc(NS(=O)(=O)c2cccc(C(F)(F)F)c2)c1 | Not Active | Not Active | Active |  |  |
| COCCOc1nc(-c2ccc(OC)cc2)n(-c2cccc(NC(=O)c3ccc(C)c(C(F)(F)F)c3)c2)n1 | Not Active | Not Active |  |  |  |
| O=C(CSc1nnc2ccc(-c3ccccn3)nn12)Nc1cccc(C(F)(F)F)c1 |  | Not Active |  | 29.7 µM |  |
| O=C(NC1CCC(O)CC1)c1ccc(S(=O)(=O)Nc2cccc(C(F)(F)F)c2)cc1 (stereo not drawn) | Not Active | Not Active | Active |  |  |
| FC(F)(F)c1ccc(CSc2nnc3ccc(-c4ccccn4)nn23)cc1 |  | Not Active |  | 20.5 µM |  |
| COCCOc1nc(-c2cccc(C(F)(F)F)c2)n(-c2ccc(NC(=O)C(C)C)cc2)n1 | Not Active | Not Active |  |  |  |
| O=C(O)/C(S)=C/c1ccc(I)cc1 |  |  | Active | 19.3 µM | 17.8 µM |
| FC(F)(F)c1cccc(CSc2nnc3ccc(-c4ccccn4)nn23)c1 | Not Active | Not Active |  |  |  |
| O=C(O)c1cc(NS(=O)(=O)c2ccc(F)cc2)cnc1N1CCCCCC1 |  |  | Active | > 100 µM | 41.1 µM |
| CC(C)(C)NC(=O)c1ccc(Oc2cc(F)c(CC(=O)O)cc2Cl)c(NS(=O)(=O)c2ccc(C3CC3)cc2Cl)c1 [VIDUPIPRANT] |  |  | Active | 7.5 µM | > 100 µM |
